Key:
Plasmodium falciparum = test: Antiplasmodial activity against Plasmodium falciparum FcB1 as [3H]hypoxanthine uptake after 24 hrs; format: functional, organism-based
Method in brief: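 Chloroquine-resistant FcB1/Colombia P. falciparum, asynchronous cultures at 1% parasitemia, 1.5% final hematocrit. Compounds taken from 10 µg/mL DMSO solution, diluted in culture medium; 24 h at 37 °C in candle jar, then 0.5 µCi [3H]hypoxanthine per well, further 24 h. Freeze-thaw, harvest onto glass fibre filters, scintillation count; inhibition vs same-plate untreated control; IC50 by Desjardins method.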

KB = test: Cytotoxicity against human KB cells after 72 hrs by neutral red staining; format: functional, cell-based
Method in brief: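 Human nasopharynx carcinoma KB cells (3 × 10^3 cells/mL) in D-MEM with 10% FCS, 2 mM L-glutamine, penicillin G, streptomycin, gentamicin. Compound stocks in DMSO/H2O (1:9). Exposure 72 h at 37 °C, air/CO2 95:5; growth read colorimetrically by neutral red uptake of living cells, relative to untreated cells.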

Row | SMILES | IC50 (Plasmodium falciparum) | IC50 (KB)
1 | COc1cc2c(cc1OC)-c1c(OC)c(O)cc3c1[C@H](C2)N(C)CC3 [PREDICENTRINE] | 27.8 µM | > 29 µM
2 | COc1cc2c(cc1O)CC[n+]1cc3cc(OC)c(OC)cc3cc1-2 [DEHYDRODISCRETINE] | 0.9 µM | > 29 µM
3 | COc1cc2c(cc1O)CC[N+]1([O-])Cc3cc(OC)c(OC)cc3C[C@@H]21 (stereo partly drawn) | 4.2 µM | > 28 µM
4 | COc1c(O)cc2c3c(cc4ccccc4c13)NC2=O [ARISTOLACTAM AII] | > 37 µM | > 37 µM
5 | CC(=O)O[C@@]12CO[C@@H]1C[C@H](O)[C@@]1(C)C(=O)[C@H](O)C3=C(C)[C@@H](OC(=O)[C@H](O)[C@@H](NC(=O)OC(C)(C)C)c4ccccc4)C[C@@](O)([C@@H](OC(=O)c4ccccc4)[C@H]21)C3(C)C [DOCETAXEL] |  | 0.0002 µM
6 | COc1ccc2c(c1OC)C[C@H]1NCCc3c(OC)c4c(c-2c31)OCO4 [DESMOROSTRATINE] | 3.6 µM | 2.4 µM
7 | COc1cc2c(cc1O)CCN1Cc3cc(OC)c(OC)cc3C[C@@H]21 [DISCRETINE] | 1.6 µM | > 29 µM

Reference: ChEMBL document CHEMBL1151723, “Antiplasmodial alkaloids from Desmos rostrata” (J Nat Prod, 2008)
